Laboratory results from ChEMBL document CHEMBL1125310, “(R)-2-(3-mercapto-2(S)-methyl-1-oxo-propoxy)-3-(methylthio)propanoic acid, the first ultra-short-acting angiotensin converting enzyme inhibitor” (J Med Chem, 1992).

Columns and labels:
[1] = Half-life (hydrolysis) in human blood; type: ADME
[2] = molecular target: T1, Angiotensin-converting enzyme (Oryctolagus cuniculus) (UniProt P12822); test: Inhibitory activity towards purified rabbit lung angiotensin I converting enzyme
T1 sequence (whole entry): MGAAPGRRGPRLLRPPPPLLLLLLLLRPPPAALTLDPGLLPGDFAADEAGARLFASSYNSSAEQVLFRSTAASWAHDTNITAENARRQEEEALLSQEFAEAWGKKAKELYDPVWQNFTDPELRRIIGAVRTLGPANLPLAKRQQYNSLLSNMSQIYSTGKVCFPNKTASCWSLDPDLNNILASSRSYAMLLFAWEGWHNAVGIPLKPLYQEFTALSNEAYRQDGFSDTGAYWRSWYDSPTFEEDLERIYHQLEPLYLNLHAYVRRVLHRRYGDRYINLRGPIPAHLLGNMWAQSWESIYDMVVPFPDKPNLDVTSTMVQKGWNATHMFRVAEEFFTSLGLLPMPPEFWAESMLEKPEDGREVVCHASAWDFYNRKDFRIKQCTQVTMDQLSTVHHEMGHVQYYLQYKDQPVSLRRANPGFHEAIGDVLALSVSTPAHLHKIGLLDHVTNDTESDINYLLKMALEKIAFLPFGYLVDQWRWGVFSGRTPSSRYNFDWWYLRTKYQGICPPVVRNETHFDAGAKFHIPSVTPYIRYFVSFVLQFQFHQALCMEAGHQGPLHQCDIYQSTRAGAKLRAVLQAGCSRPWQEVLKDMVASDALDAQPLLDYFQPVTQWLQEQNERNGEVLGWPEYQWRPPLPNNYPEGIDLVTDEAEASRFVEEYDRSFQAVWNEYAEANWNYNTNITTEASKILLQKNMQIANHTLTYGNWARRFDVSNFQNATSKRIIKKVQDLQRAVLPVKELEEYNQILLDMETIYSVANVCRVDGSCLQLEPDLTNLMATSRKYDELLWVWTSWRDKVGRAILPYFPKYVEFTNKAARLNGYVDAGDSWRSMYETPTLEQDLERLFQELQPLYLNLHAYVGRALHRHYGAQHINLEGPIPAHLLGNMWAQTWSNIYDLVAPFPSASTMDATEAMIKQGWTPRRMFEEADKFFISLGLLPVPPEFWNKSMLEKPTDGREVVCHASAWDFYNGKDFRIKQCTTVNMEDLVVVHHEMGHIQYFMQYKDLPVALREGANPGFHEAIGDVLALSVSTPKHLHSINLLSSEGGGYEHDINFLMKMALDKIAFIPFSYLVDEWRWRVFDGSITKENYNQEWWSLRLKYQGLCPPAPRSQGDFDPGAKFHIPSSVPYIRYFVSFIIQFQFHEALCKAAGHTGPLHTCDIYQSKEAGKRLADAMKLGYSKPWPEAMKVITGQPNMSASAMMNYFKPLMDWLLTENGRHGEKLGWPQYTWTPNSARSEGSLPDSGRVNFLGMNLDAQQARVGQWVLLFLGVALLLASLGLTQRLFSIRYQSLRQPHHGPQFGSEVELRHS
Summary of the method: (§1)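 Purified rabbit lung ACE was used, following a published method with two changes: Zn2+ (20 μM) was added to the purified enzyme, and the substrate was radiolabeled. The read-out was inhibition of enzyme activity.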

[3] = molecular target: T1, Angiotensin-converting enzyme (Oryctolagus cuniculus); test: Inhibitory activity towards purified rabbit lung Angiotensin I converting enzyme; summary of the method: as §1
[4] = molecular target: T1, Angiotensin-converting enzyme (Oryctolagus cuniculus); test: Inhibitory activity towards purified rabbit lung angiotensin I converting enzyme; no inhibition at 10 e-5 M
[5] = molecular target: T1, Angiotensin-converting enzyme (Oryctolagus cuniculus); test: Inhibitory activity towards purified rabbit lung angiotensin I converting enzyme at 10 e-4 M

Row | SMILES | half-life [1] [min] | IC50 [2] [nM] | IC50 [3] [nM] | other results
1 | C[C@H](CS)C(=O)N[C@@H](Cc1ccccc1)C(=O)O | > 60 |  | 84.7 | 
2 | CC(C)SC[C@H](OC(=O)[C@H](C)CS)C(=O)O | 20 | 2.8 |  | 
3 | C[C@H](CS)C(=O)O[C@@H](CSC1CCCC1)C(=O)O | 27 |  | 1.8 | 
4 | C[C@H](CS)C(=O)O[C@@H](CSCc1ccccc1)C(=O)O | > 60 |  | 3.2 | 
5 | CSC[C@H](O)C(=O)O |  |  |  | inhibition [4]: no inhibition at 10 e-5 M
6 | CCC(CC)SC[C@H](OC(=O)[C@H](C)CS)C(=O)O | 37 | 2 |  | 
7 | C[C@H](CS)C(=O)O |  |  |  | inhibition [5]: 30%
8 | C[C@H](CS)C(=O)O[C@@H](Cc1ccccc1)C(=O)O | 23 |  | 10.6 | 

Further lines, with some results ahead:

Row | half-life [1] [min] | IC50 [2] [nM] | IC50 [3] [nM] | SMILES | other results
9 | 14 | 5.7 |  | CSC[C@H](OC(=O)[C@H](C)CS)C(=O)O | 
10 |  |  | 2.7 | C[C@H](CS)C(=O)N1CCC[C@H]1C(=O)O | 
11 | 53 | 123 |  | C[C@H](CS)C(=O)OCC(=O)O | 
